Screening results as filed in PubChem BioAssay.
Dynein transport: inhibitors of GR-EGFP nuclear translocation, primary screen, dynein cargo transport inhibitor project, imaging, high-content, 3617.4 mouse cells | test concentration mostly 20 µM; stimulated with dexamethasone, 1 µM; hits give low values | z-score, hits read low | actives 0.47% (n = 220,000);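 active = plate z-score of nuclear minus cytoplasmic receptor signal below a set negative limit, without overly bright fluorescence or cell loss, cut at about -3.5 in these data, passing the limit was not always enough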;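 also: z-score of nuclear minus cytoplasmic ring GR-EGFP intensity difference per well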
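Buffer or medium: tet-free, stripped-serum medium; Also added: dexamethasone, 1.0 µM final; Technique: high-content fluorescence imaging after fixation; Times: 48 h induction, 1 h compound, 30 min dex at 37 °C; Read-out: per-cell GR-EGFP intensity, nucleus versus surrounding cytoplasmic ring, well-averaged.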
MEKK2 WT-MEK5: modulators of MEK5 binding to wildtype MEKK2, primary screen, biochemical, multiplex bead flow cytometry, Alexa488-MEK5. actives 1.1% (n = 290,000). AID 1531, 2009. Mitogen-activated protein kinase kinase kinase 2 (Homo sapiens), Q9Y2U5. binding response (% of control), % at 10 µM. Alexa488-MEK5 binding to MEKK2 WT; actives lie on both sides; in the data active = binding response below about 67% or above about 130%
MEKK3 PB1 HTS: modulators of MEKK3-MEK5 PB1 binding, primary screen, biochemical, wildtype MEKK3, multiplex bead flow cytometry, Alexa488-MEK5; Mitogen-activated protein kinase kinase kinase 3 (Homo sapiens), Q99759; bead-based flow cytometry, Alexa488-MEK5 binding to MEKK3; actives lie on both sides; 0 = blocked by unlabeled MEK5, 100 = vehicle; binding response (% of control), % at 10 µM; actives 1.4% (n = 290,000); AID 1529, 2009;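 active = binding response more than 3 SD above or below the average of its plate-row segment, actives on both sides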;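 also: Alexa488 bead fluorescence after subtracting the streptavidin-only scavenger bead signal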
Target sequence (Q99759 whole entry, looked up): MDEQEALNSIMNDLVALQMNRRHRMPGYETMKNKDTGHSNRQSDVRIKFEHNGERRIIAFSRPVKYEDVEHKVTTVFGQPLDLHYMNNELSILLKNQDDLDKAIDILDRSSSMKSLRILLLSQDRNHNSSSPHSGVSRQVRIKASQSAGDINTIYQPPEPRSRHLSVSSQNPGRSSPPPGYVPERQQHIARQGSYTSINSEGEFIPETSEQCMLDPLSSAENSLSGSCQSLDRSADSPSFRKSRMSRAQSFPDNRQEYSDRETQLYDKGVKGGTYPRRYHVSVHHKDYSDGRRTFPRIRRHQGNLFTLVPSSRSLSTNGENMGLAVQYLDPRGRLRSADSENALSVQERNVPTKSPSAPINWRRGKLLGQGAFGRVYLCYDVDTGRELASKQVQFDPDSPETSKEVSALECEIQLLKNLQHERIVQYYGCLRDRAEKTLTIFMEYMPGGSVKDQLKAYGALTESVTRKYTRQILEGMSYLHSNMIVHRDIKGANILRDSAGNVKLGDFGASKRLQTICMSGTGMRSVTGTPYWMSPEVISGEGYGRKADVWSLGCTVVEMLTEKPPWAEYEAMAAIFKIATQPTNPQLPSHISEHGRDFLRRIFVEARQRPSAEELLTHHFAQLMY
MEKK2 mut-MEK5: MEK5 binding signal on mutant MEKK2 PB1, primary screen, biochemical, multiplex bead flow cytometry, Alexa488-MEK5; Alexa488-MEK5 binding to MEKK2 mutant; percent response, % at 10 µM; actives 0.35% (n = 290,000); AID 1530, 2009; in the data active = percent response above about 24%, passing the limit was not always enough
B2AR ag: beta2AR agonists driving receptor internalization, primary screen, cell-based, FAP fluorogen, flow cytometry; Beta-2 adrenergic receptor (Homo sapiens), P07550; Am2.2-beta2AR cells; response, % (test concentration not listed); actives 0.43% (n = 340,000); AID 504454, 2011;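 active = response above a set limit, near 3 SD of response in nonfluorescent compounds, cut at about 42% in these data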
ATG4B inh: ATG4B protease inhibitors, primary screen, biochemical, fluorescence, uHTS; Cysteine protease ATG4B (Homo sapiens), Q9Y4P1; ATG4B cleavage of LC3-PLA2, NBD-HPC fluorescence, 1 h; inhibition, % at 8.33 µM; actives 0.51% (n = 340,000); in the data active = inhibition above about 40%
Beta2AR ag CP1: beta2AR agonists via receptor internalization, confirmation, cell-based, FAP fluorogen, flow cytometry, single point, cherry pick 1. Am2.2-beta2AR cells, FAP surface receptor; hits give low values. AID 540358, 2011. percent response (surface receptor), % at 10 µM. shares compounds with B2AR ag. actives 25% (n = 1,100);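 active = surface receptor percent response at or below 58%, roughly 3 SD from nonfluorescent compounds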
FAP fluor counter: counter-screen for beta-2AR agonists: fluorescence in Am2.2 cells. shares compounds with B2AR ag. FAP fluorogen flow cytometry, fluorescence counterscreen; hits give low values. calls only at 10 µM. 1,100 tested, under 10 active;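 active = percent response below a set limit in fluorescence channel 1 and below 50% in channel 8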
A number is an active result; n = inactive; x = no result shown. Only some compounds are listed: those with a hit (about 2.9% of all), similar ones and a draw of the others.

SMILES	Dynein transport	MEKK2 WT-MEK5	MEKK3 PB1 HTS	MEKK2 mut-MEK5	B2AR ag	ATG4B inh	Beta2AR ag CP1	FAP fluor counter
O=[N+]([O-])c1ccc(S(=O)(=O)c2cccc(C(F)(F)F)c2)nc1	x	x	x	x	57	n	24	n
Cc1ccc(NC(=O)CN(C)C(=O)c2cc(-c3ccccc3)nn2-c2ccccc2)cc1	x	x	x	x	n	n	x	x
CC(=O)Nc1ccc(S(=O)(=O)N2CCC(Oc3ccc(-n4cnnn4)cc3)CC2)cc1	x	n	n	n	88	n	12	n
CNc1nc(Cl)c(SC)c(NCc2cccc(OC)c2)n1	x	n	n	n	n	n	x	x
CCc1ccc(CNC(=O)c2ccc(NC(=O)C3=CSCCO3)cc2)cc1	x	n	n	n	102	n	27	n
O=C(NCC(c1ccco1)N1CCN(c2ccccc2)CC1)C(=O)NC1CC1 (stereo not drawn)	x	x	x	x	n	n	x	x
O=C(CCCCCn1c(=O)[nH]c2ccsc2c1=O)NCc1ccc(F)cc1	n	n	n	n	108.9	n	1.5	n
CCC(C(=O)NCCN1CCOCC1)n1nc(C)n2c(cc3sccc32)c1=O (stereo not drawn)	x	n	n	n	n	n	x	x
Nc1nonc1C(=O)NCCNS(=O)(=O)c1ccc(F)cc1	n	n	n	n	65.1	n	n	n
CS(=O)(=O)N(CC(=O)N1CCN(c2ccc(F)cc2)CC1)c1cccc(Cl)c1	n	n	n	n	n	n	x	x
COc1ccc(CCN(C(=S)Nc2ccccc2)C2CC(=O)N(c3ccccc3)C2=O)cc1 (stereo not drawn)	n	n	n	n	n	n	x	x
N#Cc1ccc(-c2cccnc2)nc1SCc1ccc(Cl)cc1Cl	n	n	n	n	51.7	n	n	n
O=C(c1cccc(Cl)c1)N1CCC(C(=O)N2CCN(Cc3ccccc3)CC2)CC1	x	n	n	n	78.9	n	25.4	n
CC(C)(C)c1ccc(CSc2nnc(-c3ccccn3)n2Cc2ccco2)cc1	n	x	x	x	n	n	x	x
O=[N+]([O-])c1ccccc1S(=O)(=O)c1ccccc1[N+](=O)[O-]	x	n	n	n	n	n	x	x
Cc1ccc(-n2ncc3c2CCCC3NC(=O)CCn2ccnc2C)cc1C (stereo not drawn)	x	n	n	n	n	n	x	x
CNCC(O)c1ccc(OC(=O)C(C)(C)C)c(OC(=O)C(C)(C)C)c1 (stereo not drawn)	x	x	x	x	n	n	46	n
C=CCOC(=O)/C(=C/c1cccc2ccccc12)NC(=O)c1ccccc1	n	n	n	n	n	n	x	x
COc1ccc(Nc2cc(C)nc(NCc3ccccc3)n2)cc1	n	n	n	n	n	n	x	x
Nc1cc(N)cc(-c2nc3ccccc3o2)c1	x	n	n	n	43.0	n	n	n
O=C(Nc1cccc(-c2nc3cccnc3s2)c1)C1c2ccccc2Oc2ccccc21	n	n	n	n	73.9	n	44.4	n
CC(C)CN1C(=O)/C(=C(/C#N)C(=O)NC2CCCCC2)c2ccccc21	n	n	n	n	n	n	x	x
CCCCCC1CCC(c2n[nH]c(=S)n2C)CC1 (stereo not drawn)	n	n	n	n	n	n	n	n
Cc1cccc(N2CCN(CC(=O)Nc3ccc(S(=O)(=O)N4CCOCC4)cc3)CC2)c1C	x	n	n	n	n	n	x	x
CC(C)(C)C(=O)Nc1ccccc1N1CCN(c2ccc(F)cc2)CC1	x	n	n	n	67	n	n	n
SMILES	Dynein transport	MEKK2 WT-MEK5	MEKK3 PB1 HTS	MEKK2 mut-MEK5	B2AR ag	ATG4B inh	Beta2AR ag CP1	FAP fluor counter
COc1ccc(-c2cc(C)no2)cc1S(=O)(=O)N1CCOc2ccc(Cl)cc21	x	n	n	n	46	n	n	n
Cc1ccc(NC(=O)c2nc(S(=O)(=O)Cc3ccccc3C)ncc2Cl)cc1C	x	n	n	n	n	n	x	x
Cc1[nH]nc2c1C(c1ccco1)C(C#N)=C(N)O2 (stereo not drawn)	n	n	n	n	n	n	x	x
CN(Cc1ccccc1)S(=O)(=O)c1ccc(NS(=O)(=O)Cc2ccccc2)cc1	n	n	n	n	48	n	34	n
CNC[C@H](NC[C@@H](NCCCc1ccccc1)c1ccccc1)[C@H](C)O	x	n	n	n	55.1	n	n	n
CC(O)c1c(OCc2ccccc2)ncnc1OCc1ccccc1 (stereo not drawn)	n	n	n	n	98	n	n	n
O=C(Nc1ccc(Oc2ncnc3cc(Cl)ccc23)nc1)c1cccs1	n	n	n	n	n	n	x	x
CCCc1cc(Nc2cccc(OCC)c2)n2ncnc2n1	n	n	n	n	49	n	n	n
CCCc1nc2oc3c(NCCN(C)C)ncnc3c2c2c1CCCC2	n	n	n	n	n	n	n	n
CC1(C)C2CCC1(CS(=O)(=O)N1CCN(c3ccccc3F)CC1)C(=O)C2 (stereo not drawn)	x	n	n	n	72	n	n	n
COc1ccc(-c2cc(C(F)(F)F)n3nc(C(=O)O)cc3n2)cc1OC	n	n	n	n	52	n	n	n
COc1ccc(NC(=O)c2cc(-c3ccncc3)nc3ccc(Br)cc23)cc1OC	x	n	n	n	97.0	n	n	n
CC1(C)Cc2c(c(-c3ccco3)nc3sc4c(NCCCO)ncnc4c23)CO1	n	n	n	n	111	n	26	n
O=C(CN1CCc2ccccc2C1)Nc1ccccc1N1CCCCCC1	n	n	n	n	110.0	n	n	n
COc1cc(N=c2ssnc2Cl)c(OC)cc1Cl	n	n	n	n	n	n	x	x
Cc1cccc(NC(=O)N2CCC(C(=O)c3ccc(F)cc3)CC2)c1	x	n	n	n	75	n	n	n
CCN(CC)/C(=N/S(=O)(=O)c1ccc(C)cc1)c1ccccc1	n	n	n	n	78	n	n	n
COc1ccc(N2C(=O)CS/C2=N\C(=S)Nc2ccccc2)cc1	n	n	n	n	n	n	n	n
CCOC(=O)c1ccc(N(CC2CO2)S(=O)(=O)c2ccc(C)cc2)cc1 (stereo not drawn)	x	x	x	x	n	n	x	x
CN(C)c1nc(SCc2ccccc2Cl)nc2c1CCCC2	n	n	n	n	43.2	n	n	n
